Source: ChEMBL document CHEMBL4396917, “Synthesis and biological evaluation of novel benzylidene-succinimide derivatives as noncytotoxic antiangiogenic inhibitors with anticolorectal cancer activity in vivo” (Eur J Med Chem, 2019)
Calls of active or inactive are those of the source. The rule behind the calls is not given here.

Key:
HUVEC [1] = assay: Antiinvasive activity in HUVEC assessed as inhibition of VEGF-induced cell invasion at 1 uM after 6 hrs by crystal violet staining based transwell assay relative to control; format: functional; details: Homo sapiens
In short: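 Transwell: 1×10⁴ HUVECs in serum-free M200 in top chamber with vehicle or compound; bottom chamber M200 with 10% FBS; 6 h at 37°C; cells on membrane underside fixed in 4% paraformaldehyde, stained 0.1% crystal violet, imaged and counted.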

NCM460 = assay: Cytotoxicity against human NCM460 cells assessed as reduction in cell growth after 72 hrs by MTT assay; format: cell-based; details: NCM460, 72 h
[2] = target: Serine/threonine-protein kinase mTOR (Homo sapiens) (UniProt P42345); assay: Inhibition of mTOR (unknown origin) at 10 uM using myelin basic protein as substrate in presence of [gamma-33P]-ATP by scintillation counting analysis relative to control
In short: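 Radiometric kinase panel run by a contract lab. Kinase (5–10 mU) in 25 mM Tris pH 7.5, 0.02 mM EGTA, 0.66 mg/mL myelin basic protein, magnesium acetate and [γ-33P]-ATP (about 500 cpm/pmol). Started with Mg-ATP mix, 40 min at room temperature, stopped with 3% phosphoric acid. Spotted on P30 filters, washed in 75 mM phosphoric acid and methanol, scintillation counted. Mean ± SD of three independent experiments.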

HT-29 [3] = assay: Induction of apoptosis in human HT-29 cells assessed as necrotic cells at 5 uM after 24 hrs by Annexin V-FITC/propidium iodide staining based flow cytometric analysis (reference value: 1.3 to 3.9%); format: cell-based; details: ht-29, 24 h
HUVEC [4] = assay: Antiangiogenic activity in HUVEC assessed as inhibition of VEGF-induced capillary like tube formation preincubated with VEGF for 20 mins followed by compound addition measured after 6 hrs by matrigel based tube formation assay; format: functional, cell-based; details: Homo sapiens
In short: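 Matrigel (100 μL) set 1 h at 37°C; 2×10⁴ HUVECs in M200 with 10% FBS added per well plus 10 ng/mL VEGF; compound added after 20 min; incubated 6 h at 37°C, then capillary-like structures photographed.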

HUVEC [5] = assay: Antimigratory activity in HUVEC assessed as reduction in VEGF-induced cell migration measured after 6 to 24 hrs by wound healing assay; format: functional, cell-based; details: Homo sapiens
In short: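 Confluent HUVECs starved 12 h in M200 with 2% FBS, scratched with pipette tip; fresh M200 with 25 ng/mL VEGF plus vehicle, 2.5 μM sunitinib or compound (1, 2.5 μM); wound imaged at 0, 6, 12 and 24 h by inverted microscopy.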

[6] = target: RAC-alpha serine/threonine-protein kinase (Homo sapiens) (UniProt P31749); assay: Inhibition of AKT1 (unknown origin) at 10 uM using myelin basic protein as substrate in presence of [gamma-33P]-ATP by scintillation counting analysis relative to control
In short: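 Radiometric kinase assay: kinase (5–10 mU) in 25 mM Tris pH 7.5, 0.02 mM EGTA, 0.66 mg/mL myelin basic protein, magnesium acetate and [γ-33P]ATP. The reaction was started with Mg-ATP, run 40 min at room temperature and stopped with 3% phosphoric acid. Samples were spotted on P30 filters, washed with 75 mM phosphoric acid and methanol, then scintillation counted. Tested at 10 μM; mean of three independent experiments.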

HT-29 [7] = assay: Induction of apoptosis in human HT-29 cells assessed as late apoptotic cells at 20 uM after 24 hrs by Annexin V-FITC/propidium iodide staining based flow cytometric analysis (reference value: 13.4%); format: cell-based; details: ht-29, 24 h
HT-29 [8] = assay: Antiangiogenic activity against human HT-29 cells xenografted in mouse assessed as reduction in mean vessel density in tumour at 40 mg/kg, po administered for 7 days measured at 20 days post-treatment; format: functional, organism-based
HUVEC [9] = assay: Induction of apoptosis in VEGF-stimulated HUVEC assessed as late apoptotic cells at 10 uM after 24 hrs by Annexin V-FITC/propidium iodide staining based flow cytometric analysis (reference value: 11.3%); format: cell-based; details: human
In short: (§1)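 HUVECs plated at 5×10^5 per well and treated 24 h with 1, 5, 10 or 20 μM. Detached and adherent cells were pooled, washed in ice-cold PBS and resuspended in fresh medium. 1×10^5 cells were stained with annexin-V-FITC in annexin-V buffer for 20 min in the dark, then PI (50 μg/mL) was added. Read-out by flow cytometry.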

HUVEC [10] = assay: Antiangiogenic activity against VEGF-induced HUVEC assessed as inhibition of cell proliferation preincubated for 30 mins followed by VEGF addition measured after 24 hrs by MTT assay; format: functional, cell-based; details: Homo sapiens
In short: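 HUVECs seeded 24 h, starved 16 h in M200 with 2% FBS, pretreated 30 min with compound at 0.1, 1, 10, 20 or 40 μM, then stimulated with VEGF (25 ng/mL) for 24 h; viability read by MTT; IC50 determined.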

HT-29 [11] = assay: Induction of apoptosis in human HT-29 cells assessed as necrotic cells at 5 uM after 72 hrs by Annexin V-FITC/propidium iodide staining based flow cytometric analysis (reference value: 1.3%); format: cell-based; details: ht-29, 72 h
HT-29 [12] = assay: Antiangiogenic activity against human HT-29 cells xenografted in mouse assessed as reduction in formation of new blood vessels in tumour at 20 to 60 mg/kg, po administered every other day for 3 weeks measured at 20 days post-treatment; format: functional, organism-based
HUVEC [13] = assay: Induction of apoptosis in VEGF-stimulated HUVEC assessed as necrotic cells at 20 uM after 24 hrs by Annexin V-FITC/propidium iodide staining based flow cytometric analysis (reference value: 12.1%); format: cell-based; details: human; in short: as §1
HUVEC [14] = assay: Induction of apoptosis in VEGF-stimulated HUVEC assessed as late apoptotic cells at 20 uM after 24 hrs by Annexin V-FITC/propidium iodide staining based flow cytometric analysis (reference value: 11.3%); format: cell-based; details: human; in short: as §1
HT-29 [15] = assay: Induction of apoptosis in human HT-29 cells assessed as early apoptotic cells at 5 uM after 24 hrs by Annexin V-FITC/propidium iodide staining based flow cytometric analysis (reference value: 1.9 to 5.3%); format: cell-based; details: ht-29, 24 h
[16] = target: Vascular endothelial growth factor receptor 2 (Homo sapiens) (UniProt P35968); assay: Inhibition of VEGFR2 in VEGF-stimulated HUVEC assessed as downregulation of Src phosphorylation at Tyr416 residue at 1 to 10 uM pre-incubated for 2 hrs followed by VEGF stimulation and measured after 15 mins by Western blot analysis; format: cell-based
HT-29 [17] = assay: Antiangiogenic activity in human HT-29 cells assessed as decrease in secreted MMP2 activity at 1 to 20 uM after 24 hrs by gelatin zymography; format: functional, cell-based
In short: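 HT29 cells treated 1, 5, 10 or 20 μM for 24 h; supernatant run non-reducing on 10% SDS-PAGE with 2% gelatin; SDS removed with 2% Triton X-100, gel incubated 48 h at 37°C in Tris pH 7.5/NaCl/CaCl2 buffer, Coomassie stained; clear MMP-2 and MMP-9 bands quantified by densitometry.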

[18] = target: Vascular endothelial growth factor receptor 2 (Homo sapiens) (UniProt P35968); assay: Inhibition of VEGFR2 in VEGF-stimulated HUVEC assessed as downregulation of STAT3 phosphorylation at Tyr705 residue at 1 to 10 uM pre-incubated for 2 hrs followed by VEGF stimulation and measured after 15 mins by Western blot analysis; format: cell-based
HT-29 [19] = assay: Induction of apoptosis in human HT-29 cells assessed as early apoptotic cells at 5 uM after 48 hrs by Annexin V-FITC/propidium iodide staining based flow cytometric analysis (reference value: 5.3%); format: cell-based; details: ht-29, 48 h

Sequence of Vascular endothelial growth factor receptor 2 (Homo sapiens) (P35968 whole entry): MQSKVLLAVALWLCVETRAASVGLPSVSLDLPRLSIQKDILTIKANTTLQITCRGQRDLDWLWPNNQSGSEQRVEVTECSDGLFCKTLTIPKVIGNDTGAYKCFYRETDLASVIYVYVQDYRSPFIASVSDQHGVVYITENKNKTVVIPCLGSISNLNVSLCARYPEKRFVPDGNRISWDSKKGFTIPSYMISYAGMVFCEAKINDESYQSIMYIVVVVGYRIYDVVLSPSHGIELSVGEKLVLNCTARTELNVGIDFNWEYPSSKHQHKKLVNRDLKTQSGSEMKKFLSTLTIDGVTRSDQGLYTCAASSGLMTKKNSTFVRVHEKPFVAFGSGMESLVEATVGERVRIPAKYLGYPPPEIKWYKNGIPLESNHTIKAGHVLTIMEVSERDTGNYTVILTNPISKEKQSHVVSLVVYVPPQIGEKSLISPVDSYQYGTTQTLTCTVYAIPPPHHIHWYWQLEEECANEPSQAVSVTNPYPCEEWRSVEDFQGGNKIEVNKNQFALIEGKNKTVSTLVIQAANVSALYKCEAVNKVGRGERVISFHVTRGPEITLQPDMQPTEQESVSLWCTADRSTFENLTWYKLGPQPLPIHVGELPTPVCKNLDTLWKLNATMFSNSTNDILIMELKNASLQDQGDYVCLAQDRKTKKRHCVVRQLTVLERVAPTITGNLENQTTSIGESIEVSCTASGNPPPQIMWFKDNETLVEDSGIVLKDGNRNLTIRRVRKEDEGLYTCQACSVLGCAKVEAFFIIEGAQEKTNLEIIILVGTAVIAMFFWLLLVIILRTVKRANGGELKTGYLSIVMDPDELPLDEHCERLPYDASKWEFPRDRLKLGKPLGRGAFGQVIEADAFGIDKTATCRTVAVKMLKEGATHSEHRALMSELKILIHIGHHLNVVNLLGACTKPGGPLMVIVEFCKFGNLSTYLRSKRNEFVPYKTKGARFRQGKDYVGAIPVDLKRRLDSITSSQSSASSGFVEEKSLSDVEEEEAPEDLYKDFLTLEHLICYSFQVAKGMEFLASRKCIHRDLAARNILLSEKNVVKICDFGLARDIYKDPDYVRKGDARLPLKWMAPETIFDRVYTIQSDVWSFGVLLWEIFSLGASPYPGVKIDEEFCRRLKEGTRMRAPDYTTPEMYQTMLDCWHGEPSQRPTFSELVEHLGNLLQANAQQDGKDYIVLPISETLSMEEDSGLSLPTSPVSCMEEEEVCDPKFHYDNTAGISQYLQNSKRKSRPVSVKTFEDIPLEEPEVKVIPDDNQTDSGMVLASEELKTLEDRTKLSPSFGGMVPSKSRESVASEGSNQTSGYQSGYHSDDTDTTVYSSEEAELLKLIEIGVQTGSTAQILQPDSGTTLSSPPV
Sequence of RAC-alpha serine/threonine-protein kinase (Homo sapiens) (P31749 whole entry): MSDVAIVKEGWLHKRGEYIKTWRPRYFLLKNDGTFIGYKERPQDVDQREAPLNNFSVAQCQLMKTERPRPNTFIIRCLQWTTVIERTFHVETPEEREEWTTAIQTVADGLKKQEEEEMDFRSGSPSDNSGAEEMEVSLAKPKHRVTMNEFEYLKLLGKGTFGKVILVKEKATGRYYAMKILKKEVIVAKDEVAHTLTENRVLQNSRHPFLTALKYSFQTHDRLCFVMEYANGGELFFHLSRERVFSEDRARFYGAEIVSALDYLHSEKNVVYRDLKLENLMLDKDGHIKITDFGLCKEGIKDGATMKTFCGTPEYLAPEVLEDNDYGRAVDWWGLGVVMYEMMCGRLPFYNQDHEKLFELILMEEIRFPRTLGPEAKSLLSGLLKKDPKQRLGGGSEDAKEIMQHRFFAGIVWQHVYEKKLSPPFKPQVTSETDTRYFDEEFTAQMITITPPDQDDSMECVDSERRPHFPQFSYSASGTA

inhibition [2]: 93.8%
inhibition [6]: 50 to 70%
inhibition [16]: Active
inhibition [18]: Active
Structure (SMILES): COc1ccc(NC(=O)c2cccc(/C=C3\CC(=O)N(c4ccc(C)cc4)C3=O)c2)cc1
inhibition at 1 µM (HUVEC [1]): 20%
IC50 (NCM460): > 100 µM
Activity (HT-29 [3]): 0.8 to 4.7%
inhibition (HUVEC [4]): Dose-dependent effect
inhibition (HUVEC [5]): Dose-dependent effect
Activity (HT-29 [7]): 17.1%
inhibition (HT-29 [8]): Active
Activity (HUVEC [9]): 11.7%
IC50 (HUVEC [10]): 8.56 µM
Activity (HT-29 [11]): 0.8%
inhibition (HT-29 [12]): Active
Activity (HUVEC [13]): 5.6%
Activity (HUVEC [14]): 10.1%
Activity (HT-29 [15]): 1.2 to 5.4%
inhibition (HT-29 [17]): Active
Activity (HT-29 [19]): 9.7%
